The record followed here is ChEMBL document CHEMBL1124344, “5-Piperazinylalkyl-2(3H)-oxazolones with neuroleptic activity” (J Med Chem, 1989).

Series [1] concerns Mus musculus. The series can be described thus: Antagonistic activity against amphetamine-induced Hypermobility in mice, by administering perorally at a dose of 100 mg/kg. Type of series: functional. The conditions noted are these: route oral. The procedure, abridged:
(§1)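 Male mice in groups of five, fasted overnight, given oral drug in arabic gum suspension (10 mL/kg) 1 or 5 h ahead. Amphetamine 4 mg/kg ip given 30 min after drug. Ten minutes later locomotion is recorded for 15 min in a photocell actophotometer. ED50 is 50% reduction versus control hypermotility, by probit analysis. Parenthetical entries give the maximal dose and percent activity.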

Series [2] in a line: Lethal dose in mice (LD50) following i.p. dosing. Format: toxicity, organism-based. Particulars: mouse, in vivo, ip. Put shortly:
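Acute toxicity tested in mice by the intraperitoneal route. LD50 is the dose killing 50% of treated mice, computed by Finney probit analysis; values are approximate.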

Series [3] has as its system Rattus norvegicus. The series can be described thus: Antagonistic activity against apomorphine-induced stereotypy in rats, by administering perorally at a dose of 100 mg/kg. Type of series: functional. Particulars: route oral. Put shortly:
(§2)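 Male rats fasted overnight and given oral doses in arabic gum suspension (10 mL/kg) 1 h, or 1 and 5 h, before challenge. Apomorphine 3 mg/kg iv, with stereotypy observed 20 min later. ED50 is the dose inhibiting stereotypy in 50% of rats, per Janssen's method. Parenthetical entries give the maximal dose and percent activity.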

Series [4] concerns Rattus norvegicus. As to the kind of experiment: Activity to evoke catalepsy in rats, by administering perorally at a dose of 100 mg/kg. Type of series: functional. The conditions noted are these: route oral, read-out: Inhibition. The procedure, abridged:
(§3)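 Rats fasted overnight and given oral doses in arabic gum suspension (10 mL/kg), 1 h before screening or 1 and 5 h before profile testing. Forelegs placed on a horizontal bar 7 cm high, three times at 5-min intervals. Immobility of at least 15 s counts as catalepsy. ED50 is the dose giving catalepsy in 50% of rats, by probit analysis. Parenthetical entries give the maximal dose and percent activity.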

Series [5] concerns Mus musculus. The series can be described thus: Inhibition of spontaneous motor activity in mice, by administering perorally at a dose of 125 mg/kg. Format: functional. The conditions noted are these: route oral. Put shortly: (§4)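 Mice fasted overnight, then dosed orally with compound (weighed as base) suspended in arabic gum, 10 mL/kg, with vehicle controls; 1 h pretreatment for screening tests, 1 or 5 h for others. Groups of five; locomotor activity counted 10 min in photocell activity cage, at least two groups per dose. ED50 = dose giving 50% inhibition versus controls, by probit analysis.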

Series [6] concerns Mus musculus. The series can be described thus: Inhibition of spontaneous motor activity in mice, by administering perorally. Type of series: functional. Particulars: po. Put shortly: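 Mice in groups of five were dosed orally with gum arabic suspensions at 10 mL/kg after an overnight fast, with a vehicle control group. Locomotion was counted for 10 min in a photocell activity cage, in at least two groups per dose. ED50, by probit analysis, is the dose giving 50% inhibition against controls.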

The test system of series [7] is Rattus norvegicus. As to the kind of experiment: Antagonistic activity against apomorphine-induced stereotypy in rats, by administering perorally at a dose of 200 mg/kg. Format: functional. The conditions noted are these: route oral. The procedure, abridged:
as §2

The subject of series [8] is Mus musculus. The series can be described thus: Inhibition of spontaneous motor activity in mice, by administering perorally at a dose of 90 mg/kg. Format: functional. Particulars: route oral. Put shortly: as §4
Series [9] has as its system Rattus norvegicus. As to the kind of experiment: Activity to evoke catalepsy in rats, by administering perorally at a dose of 90 mg/kg. Format: functional. Particulars: route oral. Put shortly: as §3
Series [10] relates to Rattus norvegicus. The series can be described thus: Antagonistic activity against apomorphine-induced stereotypy in rats, by administering perorally at a dose of 90 mg/kg. Format: functional. The conditions noted are these: route oral. Put shortly: as §2
For series [11], the system named is Mus musculus. As to the kind of experiment: Inhibition of amphetamine-induced hypermobility in mice following p.o. administration. Type of series: functional. The conditions noted are these: po. Put shortly: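 Compounds were given orally to male mice (gum arabic suspension, 10 mL/kg, fasted) in groups of five. Amphetamine 4 mg/kg ip followed 30 min later. After another 10 min, motility was recorded for 15 min with a photocell actophotometer. ED50, by probit analysis, is the dose giving 50% reduction against controls.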

In series [12] the test system is Mus musculus. The series can be described thus: Antagonistic activity against amphetamine-induced Hypermobility in mice, by administering perorally at a dose of 20 mg/kg. Format: functional. Particulars: route oral. The procedure, abridged:
as §1

Series [13] concerns Rattus norvegicus. As to the kind of experiment: Antagonistic activity against apomorphine-induced stereotypy in rats, by administering perorally at a dose of 20 mg/kg. Type of series: functional. Particulars: route oral. Put shortly: as §2
Series [14] relates to Mus musculus. As to the kind of experiment: Inhibition of spontaneous motor activity in mice, by administering perorally at a dose of 20 mg/kg. Format: functional. The conditions noted are these: route oral. The procedure, abridged:
as §4

Series [15] relates to Rattus norvegicus. As to the kind of experiment: Activity to evoke catalepsy in rats, by administering perorally at a dose of 20 mg/kg. Type of series: functional. The conditions noted are these: route oral, read-out: Inhibition. Put shortly:
as §3

The subject of series [16] is Rattus norvegicus. The series can be described thus: Activity to evoke catalepsy in rats, by administering perorally at a dose of 70 mg/kg. The conditions noted are these: route oral. Type of series: functional. Put shortly: as §3
The test system of series [17] is Rattus norvegicus. As to the kind of experiment: Antagonistic activity against apomorphine-induced stereotypy in rats, by administering perorally. Type of series: functional. Particulars: po. The procedure, abridged:
as §2

Series [18] concerns Mus musculus. The series can be described thus: Inhibition of spontaneous motor activity in mice, by administering perorally at a dose of 70 mg/kg. Type of series: functional. Particulars: route oral. Put shortly:
as §4

Series [19] deals with Mus musculus. As to the kind of experiment: Antagonistic activity against amphetamine-induced Hypermobility in mice, by administering perorally at a dose of 70 mg/kg. Type of series: functional. The conditions noted are these: route oral. The procedure, abridged: as §1
Series [20] relates to Rattus norvegicus. As to the kind of experiment: Activity to evoke catalepsy in rats, by administering perorally at a dose of 60 mg/kg. Format: functional. The conditions noted are these: route oral. The procedure, abridged:
as §3

Series [21] relates to Rattus norvegicus. The series can be described thus: Antagonistic activity against apomorphine-induced stereotypy in rats, by administering perorally at a dose of 60 mg/kg. Format: functional. Particulars: route oral. Put shortly:
as §2

Turning to `O=c1oc(CCN2CCN(c3ccccc3)CC2)c(-c2ccc(F)cc2)n1-c1ccccc1`, the inhibition in vivo at 100 mg/kg with Mus musculus [1] and with Rattus norvegicus [3] was 0% each time. This molecule displayed an LD50 in [2] of over 1000 mg/kg. The percent of rats showing catalepsy at 100 mg/kg in the series with Rattus norvegicus [4] was 0%. For the same molecule, 125 mg/kg produced 0% inhibition in vivo in the series on Mus musculus [5].

`Oc1nc(-c2ccc(F)cc2)c(CCN2CCN(c3ccccn3)CC2)o1`: the inhibition in vivo at 100 mg/kg in the series with Mus musculus [1] turned out to be 0%. This molecule showed an ED50 in the series on Mus musculus [6] of 38 mg/kg. Also, 200 mg/kg produced 30% inhibition in vivo in the series with Rattus norvegicus [7]. The molecule further gave an LD50 in series [2] of over 1000 mg/kg. The percent of rats showing catalepsy at 100 mg/kg with Rattus norvegicus [4] was 0%.

For `Oc1nc(-c2ccc(F)cc2)c(CCN2CCN(c3cc(Cl)ccc3Cl)CC2)o1`, the inhibition in vivo at 90 mg/kg turned out to be 45% in the series on Mus musculus [8], 0% in the series on Rattus norvegicus [9] and 0% with Rattus norvegicus [10]. This molecule also registered an LD50 in series [2] of 750 mg/kg. The molecule also returned an ED50 in the series on Mus musculus [11] of 10 mg/kg.

With `Oc1nc(-c2ccc(F)cc2)c(CCN2CCN(c3cc(Cl)c(Cl)cc3Cl)CC2)o1`, the inhibition in vivo at 20 mg/kg with Mus musculus [12], in the series on Rattus norvegicus [13] and in the series with Mus musculus [14] was 0% throughout. For the same molecule, the percent of rats showing catalepsy at 20 mg/kg in the series with Rattus norvegicus [15] turned out to be 0%. Also, in series [2], the LD50 was 750 mg/kg.

For `COc1ccc(-c2nc(O)oc2CCN2CCN(c3ccccc3)CC2)cc1`, the inhibition in vivo at 70 mg/kg with Rattus norvegicus [16] stood at 0%; in the series with Mus musculus [18], 26%; in the series on Mus musculus [19] it was 27%. It took a dose of 47 mg/kg to reach the 50% effect level in the series with Rattus norvegicus [17] (ED50). The molecule also showed an LD50 in series [2] of 350 mg/kg.

Regarding `Cc1ccccc1N1CCN(CCc2oc(O)nc2-c2ccc(F)cc2)CC1`, the inhibition in vivo at 60 mg/kg in the series with Rattus norvegicus [20] and in the series on Rattus norvegicus [21] was 0% each time. Moreover, the ED50 with Mus musculus [6] is 6.3 mg/kg; in the series with Mus musculus [11], 8.6 mg/kg. The molecule further yielded an LD50 in series [2] of 250 mg/kg.

In the case of `Oc1nc(-c2ccc(F)cc2)c(CCN2CCN(c3ccc(Cl)c(Cl)c3Cl)CC2)o1`, the inhibition in vivo at 20 mg/kg with Mus musculus [12], in the series on Rattus norvegicus [13] and with Mus musculus [14] was 0% each time. Also, in the series on Rattus norvegicus [15], the percent of rats showing catalepsy at 20 mg/kg came to 0%. Also, in series [2], the LD50 was 750 mg/kg.

One may read the inhibition in vivo as how much of the control response was suppressed. Read a low inhibition in vivo as a response near the control. By LD50 is commonly meant the dose at which mortality reaches 50%. A high value points to lower toxicity. For orientation: ED50 means the midpoint of the dose-response relation. A lower ED50 goes with an effect at a small dose.
